Data: ChEMBL document CHEMBL3751835, “Discovery of the imidazole-derived GPR40 agonist AM-3189” (Bioorg Med Chem Lett, 2016)
pEC50: −log10 of the molar value. Active and inactive are the calls of the source. The calls are words filed in the database; no cut-off is given here.

Tests used:
[1] = biological target: Free fatty acid receptor 1 (Homo sapiens, UniProt O14842); experiment: Partial agonist activity at human GPR40 expressed in CHO cells measured over 20 secs interval by luminometric analysis in presence of 100% human serum; format: cell-based
Free fatty acid receptor 1 (Homo sapiens, UniProt O14842), sequence (O14842 whole entry): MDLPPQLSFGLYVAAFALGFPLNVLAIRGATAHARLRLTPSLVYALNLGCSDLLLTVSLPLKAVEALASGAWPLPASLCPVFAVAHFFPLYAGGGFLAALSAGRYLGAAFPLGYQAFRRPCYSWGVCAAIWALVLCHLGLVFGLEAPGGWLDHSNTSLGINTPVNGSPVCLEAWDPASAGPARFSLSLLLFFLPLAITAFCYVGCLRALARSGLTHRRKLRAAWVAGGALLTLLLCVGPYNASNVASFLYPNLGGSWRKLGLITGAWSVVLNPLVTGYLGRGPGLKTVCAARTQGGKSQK
Method in brief: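 Aequorin chemiluminescence read-out of calcium flux in a CHO line stably transfected with human GPR40, giving EC50. Run in buffer containing 0.01% human serum albumin, or in 100% human serum to test activity with plasma proteins present.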

[2] = Clearance in mouse at 1 mg/kg, iv; format: ADME, organism-based; conditions: in vivo
Method in brief: (§1)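 Oral doses given as a suspension in aqueous 1% Tween 80 in 1% methylcellulose; IV doses formulated in 10% N,N-dimethylacetamide, 10% ethanol, 30% propylene glycol, 50% sterile water. Animals per species: mouse n = 2 (plasma from two mice at each time point), rat n = 2, dog n = 3, cynomolgus monkey n = 3.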

[3] = Clearance in dog at 0.5 mg/kg, iv; format: ADME, organism-based, Canis lupus familiaris; conditions: in vivo; method in brief: as §1
[4] = Half life in rat at 0.5 mg/kg, iv; format: ADME, organism-based; conditions: in vivo; method in brief: as §1
[5] = Half life in dog at 0.5 mg/kg, iv; format: ADME, organism-based, Canis lupus familiaris; conditions: in vivo; method in brief: as §1
[6] = Half life in cynomolgus monkey at 0.5 mg/kg, iv; format: ADME, organism-based, Macaca fascicularis; conditions: in vivo; method in brief: as §1
[7] = Volume of distribution at steady state in mouse at 1 mg/kg, iv; format: ADME, organism-based; conditions: in vivo, read-out: Vdss; method in brief: as §1
[8] = Volume of distribution at steady state in dog at 0.5 mg/kg, iv; format: ADME, organism-based, Canis lupus familiaris; conditions: in vivo, read-out: Vdss; method in brief: as §1
[9] = Oral bioavailability in rat at 2 mg/kg; format: ADME, organism-based; conditions: in vivo; method in brief: as §1
[10] = Oral bioavailability in dog at 2 mg/kg; format: ADME, organism-based, Canis lupus familiaris; conditions: in vivo; method in brief: as §1
MDR1 [11] = experiment: Permeability across apical to basolateral side in MDCK cells expressing MDR1; format: ADME, cell-based, Canis lupus familiaris; conditions: dog, read-out: permeability
MDR1 [12] = experiment: Efflux ratio of permeability from basolateral to apical over apical basolateral side in MDCK cells expressing MDR1; format: ADME, cell-based, Canis lupus familiaris; conditions: dog
Pancreatic islet = experiment: Induction of insulin release in human pancreatic islets; format: functional
[13] = biological target: Free fatty acid receptor 1 (Rattus norvegicus) (UniProt Q8K3T4); experiment: Agonist activity at rat GPR40 in presence of 0.01% human serum albumin relative to AMG 837
Free fatty acid receptor 1 (Rattus norvegicus), sequence (Q8K3T4 whole entry): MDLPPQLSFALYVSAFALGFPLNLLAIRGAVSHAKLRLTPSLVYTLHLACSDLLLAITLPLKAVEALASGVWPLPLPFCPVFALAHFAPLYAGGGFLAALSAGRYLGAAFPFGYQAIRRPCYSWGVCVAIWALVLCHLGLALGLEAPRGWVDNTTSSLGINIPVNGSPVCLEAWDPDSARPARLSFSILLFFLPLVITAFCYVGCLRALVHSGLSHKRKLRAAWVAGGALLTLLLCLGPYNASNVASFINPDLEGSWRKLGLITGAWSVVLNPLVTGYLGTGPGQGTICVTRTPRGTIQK

Canis lupus familiaris = species: Canis lupus familiaris; experiment: Agonist activity at dog GPR40 in presence of 0.01% human serum albumin relative to AMG 837
[14] = biological target: Free fatty acid receptor 1 (Macaca fascicularis, UniProt Q76JV1); experiment: Agonist activity at cynomolgus monkey GPR40 in presence of 0.01% human serum albumin relative to AMG 837
Free fatty acid receptor 1 (Macaca fascicularis, UniProt Q76JV1), sequence (Q76JV1 whole entry): as the sequence (O14842 whole entry) above, with G10A, T31R, L36R, A83G, F88A, G143V, R211H, Y250N, G296S, K297T counted along it

[15] = biological target: Free fatty acid receptor 1 (Macaca fascicularis) (UniProt Q76JV1); experiment: Agonist activity at cynomolgus monkey GPR40 in presence of 0.01% human serum albumin relative to AMG 837 relative to AMG 837
Free fatty acid receptor 1 (Macaca fascicularis), sequence (Q76JV1 whole entry): as the sequence (O14842 whole entry) above, with G10A, T31R, L36R, A83G, F88A, G143V, R211H, Y250N, G296S, K297T counted along it

Mus musculus [16] = experiment: Reduction of blood glucose AUC in human islet transplanted nude chimeric mouse at 1 and 10 mg/kg, po administered 1 hr prior to glucose challenge by OGTT; format: functional, organism-based
Method in brief: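 Nude mice had their endogenous pancreatic β-cells ablated with streptozotocin and were rescued to euglycemia by human islets transplanted under the kidney capsule. Compound was dosed before a glucose challenge, and the glucose AUC was determined.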

Mus musculus [17] = experiment: Reduction of blood glucose AUC in human GPR40 knock-in chimeric mouse at 30 mg/kg, po administered 1 hr prior to glucose challenge by OGTT; format: functional, organism-based
Method in brief: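 Female human GPR40 knock-in mice, 28 weeks old, fasted 6 h, then dosed by oral gavage with compound formulated in 1% methylcellulose, 1% Tween-80. Glucose 2 g/kg was given by oral gavage 1 h after the drug. Blood glucose was read from tail-vein samples at several time points with a glucometer.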

[18] = Ratio of drug level in brain to plasma in rat at 5 mg/kg, po after 3 hrs; format: ADME, organism-based
[19] = biological target: T1, Peroxisome proliferator-activated receptor alpha (Homo sapiens) (UniProt Q07869); experiment: Activity at PPARalpha (unknown origin) by cell based assay
T1 sequence (whole entry): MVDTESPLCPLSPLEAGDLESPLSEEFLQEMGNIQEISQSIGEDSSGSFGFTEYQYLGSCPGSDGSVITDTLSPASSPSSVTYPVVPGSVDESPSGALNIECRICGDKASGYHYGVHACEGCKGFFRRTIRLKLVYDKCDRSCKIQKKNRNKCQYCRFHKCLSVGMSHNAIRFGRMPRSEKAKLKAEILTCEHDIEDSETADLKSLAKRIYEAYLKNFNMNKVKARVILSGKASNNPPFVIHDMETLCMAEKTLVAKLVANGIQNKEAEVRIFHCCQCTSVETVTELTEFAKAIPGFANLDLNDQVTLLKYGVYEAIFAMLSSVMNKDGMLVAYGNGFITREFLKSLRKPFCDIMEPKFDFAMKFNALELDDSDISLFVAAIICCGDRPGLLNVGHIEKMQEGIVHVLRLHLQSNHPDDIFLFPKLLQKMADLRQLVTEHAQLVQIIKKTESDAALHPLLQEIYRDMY

[20] = biological target: T2, Peroxisome proliferator-activated receptor gamma (Homo sapiens) (UniProt P37231); experiment: Activity at PPARgamma (unknown origin) by cell based assay
T2 sequence (whole entry): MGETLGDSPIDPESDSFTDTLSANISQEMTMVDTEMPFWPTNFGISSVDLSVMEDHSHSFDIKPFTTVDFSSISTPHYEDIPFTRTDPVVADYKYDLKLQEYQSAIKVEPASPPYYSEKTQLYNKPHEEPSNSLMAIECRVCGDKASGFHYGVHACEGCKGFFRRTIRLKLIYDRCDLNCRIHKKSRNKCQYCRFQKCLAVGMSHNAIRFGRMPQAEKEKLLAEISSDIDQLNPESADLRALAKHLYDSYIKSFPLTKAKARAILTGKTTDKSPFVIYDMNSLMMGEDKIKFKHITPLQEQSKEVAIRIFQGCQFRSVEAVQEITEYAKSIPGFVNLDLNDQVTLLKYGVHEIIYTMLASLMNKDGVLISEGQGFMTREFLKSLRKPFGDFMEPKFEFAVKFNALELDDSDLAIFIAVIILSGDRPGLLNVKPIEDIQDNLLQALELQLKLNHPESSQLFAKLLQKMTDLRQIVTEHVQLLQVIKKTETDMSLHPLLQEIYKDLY

[21] = biological target: Free fatty acid receptor 1 (Mus musculus) (UniProt Q76JU9); experiment: Agonist activity at mouse GPR40 in presence of 0.01% human serum albumin
Free fatty acid receptor 1 (Mus musculus), sequence (Q76JU9 whole entry): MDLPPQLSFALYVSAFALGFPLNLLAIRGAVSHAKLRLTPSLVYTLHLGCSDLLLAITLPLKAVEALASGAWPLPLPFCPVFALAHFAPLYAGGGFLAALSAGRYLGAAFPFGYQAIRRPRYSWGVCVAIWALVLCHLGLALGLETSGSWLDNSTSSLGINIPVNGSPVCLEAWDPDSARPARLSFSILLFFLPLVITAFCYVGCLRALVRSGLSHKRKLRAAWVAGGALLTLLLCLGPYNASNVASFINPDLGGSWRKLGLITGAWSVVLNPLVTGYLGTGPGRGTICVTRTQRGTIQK

[22] = biological target: T3, Free fatty acid receptor 1 (Sus scrofa) (UniProt F1RM69); experiment: Agonist activity at pig GPR40 in presence of 0.01% human serum albumin
T3 sequence (whole entry): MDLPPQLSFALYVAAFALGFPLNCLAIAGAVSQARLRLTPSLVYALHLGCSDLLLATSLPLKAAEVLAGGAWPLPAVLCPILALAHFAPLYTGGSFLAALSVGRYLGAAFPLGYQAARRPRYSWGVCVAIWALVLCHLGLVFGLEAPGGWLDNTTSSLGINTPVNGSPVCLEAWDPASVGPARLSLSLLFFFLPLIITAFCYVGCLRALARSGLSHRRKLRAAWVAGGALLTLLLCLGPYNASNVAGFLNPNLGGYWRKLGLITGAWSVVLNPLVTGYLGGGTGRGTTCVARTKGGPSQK

With `Cc1cc(Cl)ccc1-c1cccc(COc2ccc([C@H](CC(=O)O)c3nccn3C)cc2)c1` as the molecule, how does the pEC50 [1] read?
The pEC50 was 5.00.

What about the clearance [2] of the same molecule?
The clearance was 2.83 mL/min/kg.

And the clearance [3]?
Its clearance is 2.5 mL/min/kg.

And the half-life [4]?
Its half-life is 1.6 h.

What about the half-life [5] of the same molecule?
The half-life was 5.1 h.

And the half-life [6]?
Its half-life is 7.6 h.

What about the Vd [7] of the same molecule?
The Vd was 0.78 L/kg.

What about the Vd [8] of the same molecule?
The Vd was 0.58 L/kg.

What about the bioavailability [9] of the same molecule?
Its bioavailability is 43%.

And the bioavailability [10]?
Its bioavailability is 66%.

And the Papp A→B (MDR1 [11])?
Its Papp A→B is 1.4 ×10⁻⁶ cm/s.

What about the efflux ratio (MDR1 [12]) of the same molecule?
Its efflux ratio is 22.

And the Activity (Pancreatic islet)?
The Activity was “Active”.

What about the Emax [13] of the same molecule?
The Emax was 41%.

And the Emax (Canis lupus familiaris)?
Its Emax is 37%.

And the pEC50 [14]?
Its pEC50 is 7.54.

And the Emax [15]?
The Emax was 96%.

What about the Activity (Mus musculus [16]) of the same molecule?
Its Activity is “Active”.

And the Activity (Mus musculus [17])?
The Activity was “Active”.

What about the Kp at 3 h [18] of the same molecule?
The Kp at 3 h was 0.04.

And the Activity [19]?
The Activity was “inactive”.

And the Activity [20]?
The Activity was “inactive”.

What about the Activity [21] of the same molecule?
Its Activity is “inactive”.

And the Activity [22]?
The Activity was “inactive”.
